Experimental data: ChEMBL document CHEMBL2169847, “New tricks for an old natural product: discovery of highly potent evodiamine derivatives as novel antitumor agents by systemic structure-activity relationship analysis and biological evaluations” (J Med Chem, 2012)
Activity calls are given as the source filed them. The calls are words filed in the database; no cut-off is given here.

Assays:
[1] = target: T1, DNA topoisomerase 1 (Homo sapiens) (UniProt P11387); assay: Inhibition of Top1 assessed as suppression of supercoiled pBR322 DNA relaxation measuring appearance of short DNA fragments at 100 uM incubated for 15 mins by electrophoresis method
T1 sequence (whole entry): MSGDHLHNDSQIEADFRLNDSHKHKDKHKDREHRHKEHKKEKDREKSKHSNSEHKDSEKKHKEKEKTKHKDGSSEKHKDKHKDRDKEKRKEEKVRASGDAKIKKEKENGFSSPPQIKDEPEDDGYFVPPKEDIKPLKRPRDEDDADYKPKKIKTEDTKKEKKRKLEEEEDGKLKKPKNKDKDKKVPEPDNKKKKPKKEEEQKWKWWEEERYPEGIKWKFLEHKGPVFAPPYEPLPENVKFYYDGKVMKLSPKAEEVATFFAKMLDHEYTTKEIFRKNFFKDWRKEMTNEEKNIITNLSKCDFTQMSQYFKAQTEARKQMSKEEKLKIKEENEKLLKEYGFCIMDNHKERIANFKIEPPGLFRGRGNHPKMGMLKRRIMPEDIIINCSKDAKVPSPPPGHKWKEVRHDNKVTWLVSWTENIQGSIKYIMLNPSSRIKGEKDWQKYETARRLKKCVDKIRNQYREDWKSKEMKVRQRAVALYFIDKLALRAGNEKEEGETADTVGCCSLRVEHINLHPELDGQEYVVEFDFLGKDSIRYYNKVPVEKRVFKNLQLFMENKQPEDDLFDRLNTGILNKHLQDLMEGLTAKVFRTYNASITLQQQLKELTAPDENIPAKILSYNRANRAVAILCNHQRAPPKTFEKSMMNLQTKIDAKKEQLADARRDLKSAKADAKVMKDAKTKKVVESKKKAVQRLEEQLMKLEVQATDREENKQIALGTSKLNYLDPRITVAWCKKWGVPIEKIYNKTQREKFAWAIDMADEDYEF

MDA-MB-435 = assay: Cytotoxicity against human MDA-MB-435 cells incubated for 72 hrs by MTT assay; assay type: functional; conditions: MDA-MB-435, 72 h
In short: (§1)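 MTT assay. Cells seeded at 5 × 10³/well and grown 24 h at 37 °C, 5% CO₂. Compounds added at several concentrations in triplicate wells, with 0.1% DMSO control, for 72 h. MTT then added for 4 h, formazan dissolved in DMSO, and absorbance read at 570 nm. GI₅₀ by Logit method; three experiments.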

HCT-116 [2] = assay: Cytotoxicity against human HCT116 cells incubated for 72 hrs by MTT assay; assay type: functional; conditions: HCT-116, 72 h; in short: as §1
A549 [3] = assay: Cytotoxicity against human A549 cells incubated for 72 hrs by MTT assay; assay type: functional; conditions: A549, 72 h; in short: as §1
[4] = target: DNA topoisomerase 2-alpha (Homo sapiens) (UniProt P11388); assay: Inhibition of human Top2alpha assessed as suppression of supercoiled pBR322 DNA relaxation at 50 uM incubated for 30 mins by electrophoresis method
Chain of DNA topoisomerase 2-alpha (Homo sapiens) (P11388 whole entry): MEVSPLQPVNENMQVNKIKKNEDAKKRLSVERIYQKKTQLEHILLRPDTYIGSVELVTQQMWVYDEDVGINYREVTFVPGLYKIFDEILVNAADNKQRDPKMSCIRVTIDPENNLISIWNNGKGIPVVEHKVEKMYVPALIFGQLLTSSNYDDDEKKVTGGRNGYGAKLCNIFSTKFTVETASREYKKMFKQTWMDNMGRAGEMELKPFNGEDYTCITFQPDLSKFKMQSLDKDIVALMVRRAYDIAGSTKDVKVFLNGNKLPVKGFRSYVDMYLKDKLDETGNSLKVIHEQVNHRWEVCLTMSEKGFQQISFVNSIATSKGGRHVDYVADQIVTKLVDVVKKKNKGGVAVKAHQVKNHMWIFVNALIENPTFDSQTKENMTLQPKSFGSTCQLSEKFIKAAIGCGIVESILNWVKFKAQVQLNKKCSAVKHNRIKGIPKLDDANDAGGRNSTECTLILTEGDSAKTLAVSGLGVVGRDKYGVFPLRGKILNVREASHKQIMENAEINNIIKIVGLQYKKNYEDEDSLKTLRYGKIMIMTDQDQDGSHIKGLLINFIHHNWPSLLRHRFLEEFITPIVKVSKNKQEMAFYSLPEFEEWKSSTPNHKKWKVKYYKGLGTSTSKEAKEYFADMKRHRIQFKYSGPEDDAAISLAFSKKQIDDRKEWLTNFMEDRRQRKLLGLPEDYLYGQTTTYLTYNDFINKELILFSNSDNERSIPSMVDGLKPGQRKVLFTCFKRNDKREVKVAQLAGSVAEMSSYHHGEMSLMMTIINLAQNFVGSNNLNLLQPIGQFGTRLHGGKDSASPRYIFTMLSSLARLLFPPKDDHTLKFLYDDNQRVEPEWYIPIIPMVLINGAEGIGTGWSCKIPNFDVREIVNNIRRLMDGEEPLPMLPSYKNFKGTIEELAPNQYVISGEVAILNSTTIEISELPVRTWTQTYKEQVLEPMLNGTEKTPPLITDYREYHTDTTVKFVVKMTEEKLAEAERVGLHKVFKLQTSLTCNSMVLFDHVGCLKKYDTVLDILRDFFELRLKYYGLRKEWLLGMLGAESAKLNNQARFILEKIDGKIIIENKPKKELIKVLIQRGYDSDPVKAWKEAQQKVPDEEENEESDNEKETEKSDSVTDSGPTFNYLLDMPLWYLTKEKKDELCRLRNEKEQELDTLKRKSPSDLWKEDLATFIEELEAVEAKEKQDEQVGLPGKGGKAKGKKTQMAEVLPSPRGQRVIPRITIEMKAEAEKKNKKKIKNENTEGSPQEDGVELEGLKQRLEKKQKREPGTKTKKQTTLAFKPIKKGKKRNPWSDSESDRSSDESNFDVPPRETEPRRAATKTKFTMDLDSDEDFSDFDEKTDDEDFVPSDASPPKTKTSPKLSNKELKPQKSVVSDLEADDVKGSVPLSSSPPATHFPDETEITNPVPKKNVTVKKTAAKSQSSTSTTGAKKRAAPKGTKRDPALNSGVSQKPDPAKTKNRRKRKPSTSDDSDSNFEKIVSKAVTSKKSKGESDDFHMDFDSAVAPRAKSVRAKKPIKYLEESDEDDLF

SAOS-2 = assay: Cytotoxicity against human Saos2 cells incubated for 72 hrs by MTT assay; assay type: functional; conditions: SAOS-2, 72 h; in short: as §1
HL-60 = assay: Cytotoxicity against human HL60 cells incubated for 72 hrs by MTT assay; assay type: functional; conditions: HL-60, 72 h; in short: as §1
PC-3 = assay: Cytotoxicity against human PC3 cells incubated for 72 hrs by MTT assay; assay type: functional; conditions: PC-3, 72 h; in short: as §1
HepG2 = assay: Cytotoxicity against human HepG2 cells incubated for 72 hrs by MTT assay; assay type: functional; conditions: HepG2, 72 h; in short: as §1
U2OS = assay: Cytotoxicity against human U2OS cells incubated for 72 hrs by MTT assay; assay type: functional; in short: as §1
PANC-1 = assay: Cytotoxicity against human PANC1 cells incubated for 72 hrs by MTT assay; assay type: functional; conditions: PANC-1, 72 h; in short: as §1
Mus musculus [5] = assay: Toxicity in BALB/C nude mouse xenografted with human HCT116 cells assessed as reduction in body weight at 2 mg/kg, ip administered as a single dose on 17th day and measured on 30 to 33 days post implantation; assay type: organism-based, HCT-116; design: dose 2 mg/kg, route intraperitoneal; conditions: in vivo
In short: (§2)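 Cells implanted subcutaneously in right axilla of nude mice; dosing began at tumor volume about 100−300 mm³ (day 17). Randomized, six mice per treatment group and eight controls; ip injection. Tumor volume by caliper, TV = 1/2 × a × b², with body weight every 4 days. Mice sacrificed day 30−33 and tumors removed. Mean SEM, Student's t test versus control.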

HCT-116 [6] = assay: Antitumor activity against human HCT116 cells xenografted in BALB/C nude mouse assessed as tumor growth inhibition at 2 mg/kg, ip administered as a single dose on 17th day and measured on 30 to 33 days post implantation; assay type: functional, organism-based; design: dose 2 mg/kg; in short: as §2
Mus musculus [7] = assay: Toxicity in BALB/C nude mouse xenografted with human A549 cells assessed as reduction in body weight at 2 mg/kg, ip administered as a single dose on 17th day and measured on 30 to 33 days post implantation; assay type: organism-based; design: dose 2 mg/kg, route intraperitoneal; conditions: in vivo; in short: as §2
A549 [8] = assay: Antitumor activity against human A549 cells xenografted in BALB/C nude mouse assessed as tumor growth inhibition at 2 mg/kg, ip administered as a single dose on 17th day post implantation and measured on 30 to 33 days post implantation; assay type: functional, organism-based; design: dose 2 mg/kg; in short: as §2
[9] = target: T1, DNA topoisomerase 1 (Homo sapiens); assay: Inhibition of Top1 assessed as suppression of supercoiled pBR322 DNA relaxation measuring appearance of short DNA fragments at 50 uM incubated for 15 mins by electrophoresis method
Nucleic Acid [10] = assay: Binding affinity at calf thymus DNA minor groove assessed as displacement of Hoechst 33258 dye incubated for 20 mins by microplate reader based assay; assay type: nucleic-acid assay; conditions: Bos taurus
[11] = target: T1, DNA topoisomerase 1 (Homo sapiens); assay: Inhibition of Top1 assessed as stabilization of Top1-pUC19 DNA cleavage complex measuring increase of nicked DNA at 100 uM incubated for 15 mins by electrophoresis method
[12] = target: DNA topoisomerase 2-alpha (Homo sapiens) (UniProt P11388); assay: Inhibition of human Top2alpha assessed as stabilization of Top2-pBr322 DNA cleavage complex measuring linear DNA formation at 100 uM incubated for 20 mins by electrophoresis method
In short: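 Top2α drug screening kit with 8 units hTop2α and pBR322 plasmid. After reaction, proteinase K (200 μg/mL final) 20 min at 50 °C. Electrophoresis in TAE with 0.5 μg/mL ethidium bromide to resolve nicked, linear, relaxed and supercoiled forms.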

Nucleic Acid [13] = assay: Induction of DNA intercalation in Escherichia coli pBR322 DNA assessed as induction of supercoiled DNA at 100 uM incubated for 15 mins by electrophoresis based Top1 unwinding assay; assay type: nucleic-acid assay
Nucleic Acid [14] = assay: Binding affinity at calf thymus DNA at 50 uM after 20 mins by UV/vis absorbance titration based assay; assay type: nucleic-acid assay; conditions: Bos taurus
In short: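 ct-DNA in DPBS pH 7.4, concentration set by A260 (13200 M⁻¹/cm per bp). Compounds at 50 μM in DPBS with 1% DMSO, with or without ct-DNA 0−100 μM. After 20 min equilibration at room temperature, absorption spectra recorded over 220−400 nm in a microplate reader. Hypochromic or bathochromic shifts taken as the sign of binding.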

Row | Structure (SMILES) | inhibition [1] | GI50 (MDA-MB-435) [nM] | GI50 (HCT-116 [2]) [nM] | GI50 (A549 [3]) [nM] | inhibition [4] | further results
1 | CN1c2cccc(O)c2C(=O)N2CCc3c([nH]c4ccccc34)C21 (stereo not given) | Active | 240 | 2140 | 62400 | Active | 
2 | CN1c2ccc(F)cc2C(=O)N2CCc3c([nH]c4ccc(O)cc34)C21 (stereo not given) | Active | < 3 | < 3 | < 3 | Active | GI50 (SAOS-2): > 296000 nM; GI50 (HL-60): < 3 nM; GI50 (PC-3): 92300 nM; GI50 (HepG2): 23800 nM; GI50 (U2OS): > 296000 nM; GI50 (PANC-1): < 3 nM; Activity (Mus musculus [5]): Non-toxic; TGI (HCT-116 [6]): Active; Activity (Mus musculus [7]): Non-toxic; TGI (A549 [8]): inactive
3 | CN1c2ccccc2C(=O)N2CCc3c([nH]c4c(Cl)cccc34)C21 (stereo not given) | Active | < 3 | < 3 | 2550 | inactive | GI50 (SAOS-2): > 296000 nM; GI50 (HL-60): < 3 nM; GI50 (PC-3): > 296000 nM; GI50 (HepG2): 2310 nM; GI50 (U2OS): > 296000 nM; GI50 (PANC-1): 120 nM; Activity (Mus musculus [5]): Toxic; TGI (HCT-116 [6]): Active; inhibition [9]: Active
4 | CN1c2cccc(O)c2C(=O)N2CCc3c([nH]c4ccc(O)cc34)C21 (stereo not given) | Active | 13 | 9 | 230 |  | Activity (Nucleic Acid [10]): inactive; inhibition [11]: Active; inhibition [12]: inactive; Activity (Nucleic Acid [13]): inactive; Activity (Nucleic Acid [14]): inactive
5 | CC[C@@]1(O)C(=O)OCc2c1cc1n(c2=O)Cc2cc3ccccc3nc2-1 [CAMPTOTHECIN] |  | 33 | 83 | 170 |  | GI50 (SAOS-2): > 287000 nM; GI50 (HL-60): < 3 nM; GI50 (PC-3): > 287000 nM; GI50 (HepG2): 220 nM; GI50 (U2OS): > 287000 nM; GI50 (PANC-1): 6290 nM
6 | CN1c2ccc(N)cc2C(=O)N2CCc3c([nH]c4ccccc34)C21 (stereo not given) | Active | 150 | 8920 | > 200000 |  | 
7 | Cc1cccc2c1N(C)C1c3[nH]c4ccccc4c3CCN1C2=O (stereo not given) | Active | 84 | 11 | 230 |  | 
8 | CN1c2ccc(O)cc2C(=O)N2CCc3c([nH]c4ccccc34)C21 (stereo not given) | Active | < 3 | 13 | > 200000 | inactive | 
9 | CN1c2ccc(O)cc2C(=O)N2CCc3c([nH]c4ccc(O)cc34)C21 (stereo not given) | Active | 3 | 7 | 750 | Active | Activity (Mus musculus [5]): Toxic; TGI (HCT-116 [6]): Active; Activity (Nucleic Acid [10]): inactive; inhibition [11]: Active; inhibition [12]: inactive; Activity (Nucleic Acid [13]): inactive; Activity (Nucleic Acid [14]): inactive
10 | COc1ccc2[nH]c3c(c2c1)CCN1C(=O)c2cc(N)ccc2N(C)C31 (stereo not given) |  | 12000 | 6600 | 62000 | Active | 
11 | COc1cc([C@@H]2c3cc4c(cc3[C@@H](O[C@@H]3O[C@@H]5CO[C@@H](C)O[C@H]5[C@H](O)[C@H]3O)[C@H]3COC(=O)[C@H]23)OCO4)cc(OC)c1O |  |  |  |  | Active | inhibition [12]: Active
12 | CN1c2ccc(Cl)cc2C(=O)N2CCc3c([nH]c4ccccc34)C21 (stereo not given) | Active | < 3 | < 3 | < 3 | inactive | Activity (Mus musculus [7]): Non-toxic; TGI (A549 [8]): inactive
13 | CN1c2ccc(Cl)cc2C(=O)N2CCc3c([nH]c4ccc(O)cc34)C21 (stereo not given) | Active | 5 | 5 | 120 | Active | Activity (Mus musculus [5]): Toxic; TGI (HCT-116 [6]): Active; inhibition [9]: Active
14 | O=C1c2ccccc2OC2c3c(c4ccccc4n3C(=O)c3ccc(Cl)cc3)CCN12 (stereo not given) |  | > 200000 | > 200000 | > 200000 |  | 
15 | Cc1ccc2[nH]c3c(c2c1)CCN1C(=O)c2ccccc2N(C)C31 (stereo not given) |  | > 200000 | > 200000 | > 200000 |  | 
16 | CN1c2ccccc2C(=S)N2CCc3c([nH]c4ccccc34)C21 (stereo not given) |  | 12200 | 46500 | 90700 |  | 
17 | COc1ccc2c(c1)C(=O)N1CCc3c([nH]c4ccc(OC)cc34)C1N2C (stereo not given) |  | 9800 | 33 | > 200000 |  | 
